MrgX1 ag – agonists of human MrgX1 receptor. Q96LB2. MrgX1-HEK293 cells, Fluo-4 calcium fluorescence, agonist mode; active compounds read high. B-score at 10 µM. actives 0.44% (n = 310,000);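 active = calcium response B-score plate-corrected fluorescence ratio at least 3 library SD, with starting fluorescence B-score inside 5 SD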
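Material: HEK293 cells stably expressing human MrgX1 receptor | Quantity: 15,000 cells per well | Times: Cells plated overnight, dye loaded 0.5 h 37 °C, 0.5 h room temperature | Measured by: Kinetic Fluo-4 NW fluorescence of intracellular calcium | Control set: Positive and negative controls per plate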
RGS4 block – human RGS4 inhibition; actives 0.45% (n = 310,000); B-score at 10 µM; HEK293 M3R/RGS4 inducible, Fluo-4 calcium flux; active compounds read high; triggered by carbachol at its EC20; P49798;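 active = B-score, a plate-corrected calcium signal, over three deviations above library mean, with baseline fluorescence within five deviations of library mean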;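 note: RGS4 expression induced by doxycycline in cells with stable M3 receptor; B-score is computed from the integrated fluorescence ratio over baseline after carbachol; higher B-score means a larger calcium signal and so more RGS4 inhibition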
Target sequence (P49798 whole entry, looked up): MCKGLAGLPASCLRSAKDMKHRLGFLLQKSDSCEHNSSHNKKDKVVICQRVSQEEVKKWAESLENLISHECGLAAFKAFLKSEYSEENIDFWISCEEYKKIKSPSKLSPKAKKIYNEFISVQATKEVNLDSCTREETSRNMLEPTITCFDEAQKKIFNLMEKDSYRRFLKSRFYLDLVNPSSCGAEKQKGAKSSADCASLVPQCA
MrgX1 antag – blocks BAM8-22 activation of human MrgX1 receptor | Q96LB2 | MRGX1-HEK293 calcium flux, Fluo-4, BAM8-22 antagonism; active compounds read low | B-score at 10 µM | actives 1.3% (n = 310,000);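 active = calcium-response B-score plate-corrected more than 3 library SD below zero, starting fluorescence within 5 deviations, no agonist response on first addition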;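 note: peak minus trough fluorescence over baseline after final BAM8-22 challenge near maximal dose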
MrgX1 PAM – human MrgX1 positive allosteric modulation, primary screen; B-score at 10 µM; actives 0.63% (n = 310,000); MrgX1-HEK293, Fluo-4 calcium flux, FDSS; active compounds read high; Q96LB2;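 active = plate-corrected calcium response at least 3 library SD above typical, normal starting fluorescence, not activating the receptor alone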;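 note: compound read alongside a low EC10 to EC30 dose of BAM8-22 agonist; peak minus trough fluorescence over baseline measured at the second addition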
RGS4 pot – potentiators or activators of RGS4 | HEK293 M3R/inducible RGS4, carbachol calcium flux Fluo4; active compounds read low | B-score at 10 µM | actives 0.92% (n = 310,000) | AID 463111;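 active = B-score of the integrated calcium signal more than 4 SD below the library mean, with starting fluorescence not abnormally high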;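 note: negative B-score means reduced calcium response which marks RGS4 activation or potentiation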
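Test system: HEK293 cells with stable M3R and inducible RGS4; also added: carbachol at ECmax as muscarinic agonist stimulus; schedule: dye loading 30 min 37 °C, buffer rest 30 min RT; technique: kinetic calcium fluorescence imaging with Fluo4-AM dye, 2 µM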
Of the large screens only hits and unclear results are named; the others gave an inactive call. In the library only some 3.5% were active in any assay of this set; here they are far more common.

O=C(Nc1nc2c(F)cc(F)cc2s1)c1ccc([N+](=O)[O-])o1	MrgX1 PAM 8.6
CCOc1ccc(S(=O)(=O)NC(=O)c2ccccc2)cc1	none
C#CCOCCOCCOCCNc1nc(N2CCN(C(=O)CCCCCCCCCCNC(=O)[C@H]([C@@H](C)CC)n3cc(CCCCN=C(N)N)nn3)CC2)nc(N2CCN(C(=O)CCCCCCCCCCNC(=O)[C@H](CCCCN)n3cc(C)nn3)CC2)n1	MrgX1 ag 122 (no result: RGS4 block, RGS4 pot)
CCCCCc1cc(=O)oc2c(C(CCN3CCCC3)c3cc(OC)c(OC)c(OC)c3)c(OC)cc(OC)c12 (configuration not stated)	MrgX1 antag -5.35
COc1cc(-c2nnn(CC(=O)NC3CCS(=O)(=O)C3)n2)ccc1OCc1ccccc1 (configuration not stated)	none
O=C(Nc1cccc(Cl)c1)Nc1ccc2nccnc2c1	MrgX1 antag -4.7
CCc1ccc(OCCNC(=O)c2ccccc2SCc2ccc(F)cc2)cc1	none
CCCCCCN1C=CC=C/C1=C/C=C(C#N)C#N	MrgX1 antag -8.12
COCc1cc(Sc2cccc(Cl)c2Cl)nc(-c2ccccc2)n1	MrgX1 PAM 8
CC(=O)c1ccc(N2CCN(C(=S)Nc3ccc(Cl)c(Cl)c3)CC2)cc1	none
O=C(Nc1ccccc1N(C(=O)c1ccco1)S(=O)(=O)c1cccs1)c1ccco1	MrgX1 PAM 12
CN=c1scc(-c2cccs2)n1/N=C/c1ccc(O)c(O)c1O	MrgX1 PAM 14
COc1nc(N/N=C/c2ccc(C)cc2)nc(N2CCCCC2)n1	none
Cc1cc(C)c2nc(NNC(=O)c3ccc(S(=O)(=O)N4CCCC(C)C4)cc3)sc2c1 (configuration not stated)	none
NNC(=O)c1ncoc1-c1ccc(Cl)cc1	none
COCCN(C(=O)COC(=O)c1sccc1C)c1c(N)n(Cc2ccccc2)c(=O)[nH]c1=O	none
CN(Cc1ccccc1F)Cc1cc(=O)oc2cc(O)c(Cl)cc12	none
O=C(Cc1cccs1)NNC(=S)NCc1ccco1	RGS4 pot -8.2
Cc1cccc[n+]1CCCCCCCCCC[n+]1ccccc1C	none
COC(=O)c1ccc2c(c1)C(=O)/C(=C/c1ccc(O)cc1)O2	MrgX1 antag -5.31
CCOC1=C/C(=C/c2c(N)n3oc(C)cc3nc2=O)C=CC1=O	MrgX1 PAM 8.6
CCOc1ccccc1C1c2cc3c(cc2OC(C)(N2CCCC2)C1C)OCO3 (configuration not stated)	none
O=C(CN1C(=O)/C(=C/c2c(F)cccc2Cl)Oc2ccccc21)NCc1ccco1	MrgX1 antag -6.6
COc1ccc(OCC(=O)Nc2ccccc2N2CCCCC2)cc1	MrgX1 PAM 15
O=C(Cc1ccc(F)cc1)Nc1nnc(SCC(=O)N2CCCCC2)s1	none
C#CCOCCOCCOCCNc1nc(N2CCN(C(=O)CCCCCCCCCCNC(=O)[C@H](CCCCN)n3cc(C)nn3)CC2)nc(N2CCN(C(=O)CCCCCCCCCCNC(=O)[C@H](CCCN=C(N)N)n3cc(C[C@@H](C)CC)nn3)CC2)n1	MrgX1 ag 104 (no result: RGS4 block, RGS4 pot)
CC(=O)N(C1=C(Cl)C(=O)c2ccccc2C1=O)C1CCCCC1	MrgX1 antag -9.61
COc1ccc(C(=O)/C=C/c2ccc(OC)cc2OC)c(O)c1	none
COc1ccccc1CNC(=O)CN(c1cccc([N+](=O)[O-])c1)S(C)(=O)=O	MrgX1 PAM 11
Cc1nc2ccccn2c1C(=O)N/N=C/c1ccc([N+](=O)[O-])o1	MrgX1 antag -6
CCOc1ccccc1NC(=O)CN(c1ccc(C)cc1)S(=O)(=O)c1c(C)n[nH]c1C	none
COC(=O)CSc1nc(N)c(C#N)c(-c2ccco2)c1C#N	none
CC1CC(N(C(=O)c2ccco2)c2ccccc2)c2ccccc2N1 (configuration not stated)	MrgX1 PAM 6.51
O=C(/C=C/c1ccc(Cl)cc1)N1CCN(c2ccc(Cl)cc2[N+](=O)[O-])CC1	none
C=CCN(C(=O)c1csnn1)C(C(=O)NC1CCCC1)c1ccc(OC)cc1 (configuration not stated)	none
CCOC(=O)C(NC(=O)c1ccc(OC)cc1)(N1CCCC1=O)C(F)(F)F (configuration not stated)	none
CCn1c(C)c(C(C)=O)c(N2CCN(c3ccccn3)CC2)nc1=S	none
COC(=O)c1cc(S(=O)(=O)Nc2cc(OC)cc(OC)c2)c[nH]1	none
